According to ChEMBL document CHEMBL3351392, “Synthesis, in vitro and in vivo studies, and molecular modeling of N-alkylated dextromethorphan derivatives as non-competitive inhibitors of α3β4 nicotinic acetylcholine receptor” (Bioorg Med Chem, 2014):
Activity calls are given as the source filed them. The rule behind the calls is not given here.

Legend:
[1] = target: Neuronal acetylcholine receptor; alpha3/beta4 (Rattus norvegicus, UniProt P04757+P12392); experiment: Non-competitive inhibition of rat alpha3beta4 nAChR expressed in KX cells assessed as reduction in current by whole-cell patch clamp assay; assay type: cell-based
Sequence of Neuronal acetylcholine receptor; alpha3/beta4 (P04757 whole entry): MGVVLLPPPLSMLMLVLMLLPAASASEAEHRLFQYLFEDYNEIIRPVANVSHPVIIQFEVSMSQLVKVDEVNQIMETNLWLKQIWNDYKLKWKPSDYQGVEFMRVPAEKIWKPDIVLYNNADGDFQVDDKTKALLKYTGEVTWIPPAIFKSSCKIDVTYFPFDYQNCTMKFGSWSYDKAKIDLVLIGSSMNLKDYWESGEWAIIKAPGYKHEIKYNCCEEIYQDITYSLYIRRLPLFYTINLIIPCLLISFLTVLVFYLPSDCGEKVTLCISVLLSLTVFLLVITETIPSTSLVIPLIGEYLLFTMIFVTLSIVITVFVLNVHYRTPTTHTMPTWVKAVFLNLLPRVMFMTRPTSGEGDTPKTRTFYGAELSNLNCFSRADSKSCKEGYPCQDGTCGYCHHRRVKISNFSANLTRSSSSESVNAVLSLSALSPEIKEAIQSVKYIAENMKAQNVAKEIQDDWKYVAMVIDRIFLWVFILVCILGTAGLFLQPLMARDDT
Sequence of Neuronal acetylcholine receptor; alpha3/beta4 (P12392 whole entry): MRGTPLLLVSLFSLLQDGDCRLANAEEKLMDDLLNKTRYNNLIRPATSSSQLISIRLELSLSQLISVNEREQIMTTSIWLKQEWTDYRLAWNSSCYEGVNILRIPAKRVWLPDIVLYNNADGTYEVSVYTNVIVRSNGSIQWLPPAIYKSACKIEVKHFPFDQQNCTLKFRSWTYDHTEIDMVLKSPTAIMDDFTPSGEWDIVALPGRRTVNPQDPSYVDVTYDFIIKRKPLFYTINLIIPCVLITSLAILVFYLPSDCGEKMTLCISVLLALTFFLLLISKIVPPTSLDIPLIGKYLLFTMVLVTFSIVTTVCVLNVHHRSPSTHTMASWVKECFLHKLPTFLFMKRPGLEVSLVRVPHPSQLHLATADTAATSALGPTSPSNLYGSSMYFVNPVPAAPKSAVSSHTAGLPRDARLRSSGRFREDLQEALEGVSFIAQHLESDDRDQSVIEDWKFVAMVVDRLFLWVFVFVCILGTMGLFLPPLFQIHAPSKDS
How it was run: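 KXα3β4R2 cells (rat α3β4) grown in MEM with 10% FBS and 0.7 mg/ml geneticin at 37 °C, 5% CO2, and harvested at 70% confluence. Whole-cell clamp at […] holding potential in HEPES pH 7.4 bath (120 mM NaCl, 3.1 mM KCl, 2 mM CaCl2, 5 mM glucose) at room temperature. Pipette solution: CsCl, ATP, EGTA, pH 7.2. Agents were applied from 0.1 nM upward with 100 µM (S)-nicotine; IC50 taken from current decrease relative to nicotine alone (100%).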

Rattus norvegicus [2] = experiment: Toxicity in Wistar rat assessed as inhibition of conditioned place preference at 1/20 to 1/10 LD50, ip in absence of nicotine preconditioning; assay type: organism-based; conditions: in vivo
Rattus norvegicus [3] = experiment: Effect on basal locomotor activity in Wistar rat at 1/20 to 1/10 LD50, ip; assay type: ADME, organism-based; conditions: in vivo
Rattus norvegicus [4] = experiment: Behavioral effect in Wistar rat assessed as inhibition of nicotine-induced conditioned place preference at 10 mg/kg, ip administered during post-conditioning test phase on day 5 of nicotine treatment; assay type: functional, organism-based; set-up: dose 10 mg/kg
How it was run: (§1)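 Male Wistar rats (250–300 g), on restricted chow and handled for 5 days. A 15-min baseline excluded rats with a side preference. On days 2–4, two 30-min sessions per day: vehicle in the morning, nicotine 0.175 mg/kg ip in the afternoon, each in opposite compartments. On day 5, agent given ip (5 ml/kg) 60 min before nicotine, then tested immediately. Score is post- minus pre-conditioning time in the drug-paired compartment; n = 7–14.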

Rattus norvegicus [5] = experiment: Toxicity in Wistar rat assessed as inhibition of conditioned place preference at 10 mg/kg, ip in absence of nicotine preconditioning; assay type: organism-based; set-up: dose 10 mg/kg, route intraperitoneal; conditions: in vivo
Rattus norvegicus [6] = experiment: Effect on basal locomotor activity in Wistar rat at 5 mg/kg, ip; assay type: ADME, organism-based; set-up: dose 5 mg/kg, route intraperitoneal; conditions: in vivo
Rattus norvegicus [7] = experiment: Behavioral effect in Wistar rat assessed as inhibition of nicotine-induced conditioned place preference at 1/20 LD50, ip administered during post-conditioning test phase on day 5 of nicotine treatment; assay type: functional, organism-based; how it was run: as §1

Work on COc1ccc2c(c1)[C@]13CCCC[C@@H]1[C@H](C2)N(CCC#N)CC3 yielded an IC50 [1] of 176 µM.
Compound COc1ccc2c(c1)[C@]13CCCC[C@@H]1[C@H](C2)N(CC(N)=O)CC3 has an IC50 [1] of 41.4 µM.
For COc1ccc2c(c1)[C@]13CCCC[C@@H]1[C@H](C2)N(CC1=NCCN1)CC3, the IC50 [1] was 6.61 µM.
For COc1ccc2c(c1)[C@]13CCCC[C@@H]1[C@H](C2)N(CCC1OCCO1)CC3, the IC50 [1] was 7.14 µM, the Activity (Rattus norvegicus [2]) was “Non-toxic” and the Activity (Rattus norvegicus [3]) was “Non-toxic”.
COc1ccc2c(c1)[C@]13CCCC[C@@H]1[C@H](C2)N(CCC(C)=O)CC3 gave an IC50 [1] of 2.57 µM.
For CCC(=O)CN1CC[C@@]23CCCC[C@@H]2[C@@H]1Cc1ccc(OC)cc13, the IC50 [1] was 2.5 µM.
For COc1ccc2c(c1)[C@]13CCCC[C@@H]1[C@H](C2)NCC3, the IC50 [1] was 3.08 µM.
COc1ccc2c(c1)[C@]13CCCC[C@@H]1[C@H](C2)N(C)CC3 [DEXTROMETHORPHAN] was tested, and the IC50 [1] was 11.1 µM, the inhibition (Rattus norvegicus [4]) was “Active” and the Activity (Rattus norvegicus [5]) was “Non-toxic”. The Activity (Rattus norvegicus [6]) was “Non-toxic”.
In the case of COc1ccc2c(c1)[C@]13CCCC[C@@H]1[C@H](C2)N(CCCC#N)CC3, the IC50 [1] is reported as 87 µM.
For COc1ccc2c(c1)[C@]13CCCC[C@@H]1[C@H](C2)N(CC1OCCO1)CC3, the IC50 [1] was 1.95 µM, the Activity (Rattus norvegicus [2]) was “Non-toxic” and the Activity (Rattus norvegicus [3]) was “Non-toxic”.
For COc1ccc2c(c1)[C@]13CCCC[C@@H]1[C@H](C2)N(CC#N)CC3, the IC50 [1] was 10.5 µM, the Activity (Rattus norvegicus [2]) was “Non-toxic” and the inhibition (Rattus norvegicus [7]) was “Active”. For the same compound, the Activity (Rattus norvegicus [3]) was “Non-toxic”.
